Experimental data from ChEMBL document CHEMBL4145615, “Indolyl Azaspiroketal Mannich Bases Are Potent Antimycobacterial Agents with Selective Membrane Permeabilizing Effects and in Vivo Activity” (J Med Chem, 2018).
In brackets after ≈: the same amount, converted by molar mass. Activity calls are given as the source filed them. The calls are words filed in the database; no cut-off is given here.

Legend:
[1] = system: Cell membrane; test: Disruption of cell membrane potential in Mycobacterium bovis BCG ATCC 35734 at 0.08 uM after 20 mins to 5 days by DiOC2 dye-based fluorescence assay; conditions: Mycobacterium tuberculosis variant bovis BCG
In short: (§1)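 Controls were rifampicin 0.08 μM (negative) and CCCP 100 μM (positive). Membrane potential tracked by DiOC2 red/green fluorescence ratio over minutes–hours and days 1–5, versus drug-free cultures. 2–3 independent biological replicates.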

[2] = system: Mycobacterium tuberculosis variant bovis BCG; test: Antimycobacterial activity against Mycobacterium bovis BCG ATCC 35734 after 5 days in absence of glycerol by broth dilution method; type: functional; conditions: ATCC 35734, 120 h
[3] = system: Mycobacterium tuberculosis variant bovis BCG; test: Antimycobacterial activity against Mycobacterium bovis BCG ATCC 35734 after 5 days by broth dilution method; type: functional; conditions: ATCC 35734, 120 h
[4] = system: Mycobacterium tuberculosis variant bovis BCG; test: Bactericidal activity against Mycobacterium bovis BCG ATCC 35734 assessed as 1000 fold reduction in CFU after 5 days; type: functional; conditions: ATCC 35734, 120 h, read-out: MBC99.9
In short: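 BCG ran 5 days at 37°C, 110 rpm; H37Rv ran 7 days at 37°C, 80 rpm. CFU counted on 7H10 agar. MBC99.9 is the 1000-fold CFU reduction versus inoculum at time zero. Average of 2 or more determinations.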

[5] = system: Mycobacterium tuberculosis variant bovis BCG; test: Bactericidal activity against Mycobacterium bovis BCG ATCC 35734 at 4 times MIC90 measured up to 48 hrs by time kill assay relative to control; type: functional
In short: (§2)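 Samples taken at 6, 12, 24 and 48 h, diluted and plated on 7H10 agar for CFU. Three independent biological replicates.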

[6] = system: Mycobacterium tuberculosis variant bovis BCG; test: Antimycobacterial activity against Mycobacterium bovis BCG ATCC 35734 after 5 days in presence of 10% FBS by broth dilution method; type: functional; conditions: ATCC 35734, 120 h
[7] = system: Cell membrane; test: Induction of cell membrane permeabilization in Mycobacterium bovis BCG ATCC 35734 at 4 times MIC90 after 12 hrs by SYTO9/propidium iodide staining-based fluorescence assay; conditions: Mycobacterium tuberculosis variant bovis BCG
In short: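 At each time point cells were washed into 0.9% NaCl at OD600 = 0.5 and stained with SYTO 9 and PI for 15 min at 37°C in the dark. Green (488/530 nm) and red (488/630 nm) fluorescence read. G/R ratio scaled between drug-free (0%) and 5% SDS (100%). Three biological replicates.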

[8] = system: Cell membrane; test: Disruption of cell membrane potential in Mycobacterium bovis BCG ATCC 35734 at 4 times MIC90 after 4 hrs by DiOC2 dye-based fluorescence assay; conditions: Mycobacterium tuberculosis variant bovis BCG; in short: as §1
[9] = system: Cell membrane; test: Disruption of cell membrane potential in Mycobacterium bovis BCG ATCC 35734 at 4 times MIC90 after 3 days by DiOC2 dye-based fluorescence assay; conditions: Mycobacterium tuberculosis variant bovis BCG; in short: as §1
[10] = system: Mycobacterium tuberculosis variant bovis BCG; test: Bactericidal activity against Mycobacterium bovis BCG ATCC 35734 at 4 times MIC90 measured at 48 hrs by time kill assay relative to control; type: functional, organism-based; in short: as §2
[11] = system: Cell membrane; test: Disruption of cell membrane potential in Mycobacterium bovis BCG ATCC 35734 at 100 uM after 20 mins to 5 days by DiOC2 dye-based fluorescence assay; conditions: Mycobacterium tuberculosis variant bovis BCG; in short: as §1

SMILES | MIC50 [2] [µM] | MIC50 [3] [µM] | MIC90 [3] [µM] | MBC [4] [µM] | MIC50 [6] [µM] | further results
CO[C@H]1/C=C/O[C@@]2(C)Oc3c(C)c(O)c4c(O)c(c(/C=N/N5CCN(C)CC5)c(O)c4c3C2=O)NC(=O)/C(C)=C\C=C\[C@H](C)[C@H](O)[C@@H](C)[C@@H](O)[C@@H](C)[C@H](OC(C)=O)[C@@H]1C |  |  |  |  |  | Activity [1]: inactive
CCCCCCCCn1cc(CN2CCC3(CC2)OCCCS3)c2ccc(OC)cc21 | 0.41 (≈ 0.182 µg/mL) | 0.4 (≈ 0.178 µg/mL) | 0.8 (≈ 0.356 µg/mL) | 0.4 to 1.6 (≈ 0.178 to 0.711 µg/mL) | 0.6 | fold change (FC) [5]: >100; Activity [7]: Active
CCCCCCCCn1cc(CN2CCC3(CC2)SCCCS3)c2ccc(OC)cc21 | 0.43 (≈ 0.198 µg/mL) | 0.4 (≈ 0.184 µg/mL) | 0.8 (≈ 0.369 µg/mL) | 0.8 to 1.6 (≈ 0.369 to 0.737 µg/mL) | 0.48 | 
CCCCCCCCn1cc(CN2CCC3(CC2)SCCS3)c2ccc(OC)cc21 | 0.27 (≈ 0.121 µg/mL) | 0.5 (≈ 0.223 µg/mL) | 0.8 (≈ 0.357 µg/mL) | 0.8 to 1.6 (≈ 0.357 to 0.715 µg/mL) | 0.28 | 
CCCCCCCCn1cc(CN2CCCCCC2)c2c(F)cccc21 |  |  |  |  |  | Activity [8]: inactive; Activity [9]: Active
CCCCCCCCn1cc(CN2CCC3(CC2)OCCS3)c2ccc(OC)cc21 | 0.37 (≈ 0.159 µg/mL) | 0.6 (≈ 0.258 µg/mL) | 0.8 (≈ 0.345 µg/mL) | 0.8 to 1.6 (≈ 0.345 to 0.689 µg/mL) | 0.32 | 
CCCCCCCCn1cc(CN2CCC3(CC2)OCCCO3)c2ccc(OC)cc21 | 0.35 (≈ 0.15 µg/mL) | 0.3 (≈ 0.129 µg/mL) | 0.8 (≈ 0.343 µg/mL) | 0.8 to 1.6 (≈ 0.343 to 0.686 µg/mL) | 0.33 | fold change (FC) [5]: >100
CCCCCCCCn1cc(CN2CCC3(CC2)OCCO3)c2ccc(OC)cc21 | 1.6 (≈ 0.663 µg/mL) | 2 (≈ 0.829 µg/mL) | 4 (≈ 1.66 µg/mL) | 3 to 6 (≈ 1.24 to 2.49 µg/mL) | 1.1 | Activity [10]: inactive
NNC(=O)c1ccncc1 [ISONIAZID] |  |  |  |  |  | fold change (FC) [5]: >100
N#CC(C#N)=NNc1cccc(Cl)c1 |  |  |  |  |  | Activity [11]: Active
CCCCCCCCn1cc(CN2CCC3(CC2)CNC(=O)O3)c2ccc(OC)cc21 |  | 22 (≈ 9.41 µg/mL) | 43 (≈ 18.4 µg/mL) |  |  | 
COc1ccc(OCCCn2cc(CN3CCC4(CC3)OCCCO4)c3ccc(OC)cc32)cc1 |  | 1.5 (≈ 0.721 µg/mL) | 3.5 (≈ 1.68 µg/mL) |  |  | 
CCCCCCCCn1ccc2cc(OCCCN3CCCCC3)ccc21 |  | 13 (≈ 4.82 µg/mL) | 40 (≈ 14.8 µg/mL) |  |  | 
CCCCCCCCn1cc(CNC2CCC(=O)CC2)c2ccc(OC)cc21 |  | 15 (≈ 5.77 µg/mL) | 24 (≈ 9.23 µg/mL) |  |  | 
CCCCCCCCn1cc(CNCC2CCC3CC3C2)c2ccc(OC)cc21 (stereo not drawn) |  | 1.6 (≈ 0.635 µg/mL) | 2.3 (≈ 0.912 µg/mL) |  |  | 
CCCCCCCCn1ccc2cc(OCCCN3CCCCCC3)ccc21 |  | 1.9 (≈ 0.731 µg/mL) | 8 (≈ 3.08 µg/mL) |  |  | 
CCCCCCCCn1cc(CN2CCC3(CC2)OC(C)C(C)O3)c2ccc(OC)cc21 (stereo not drawn) |  | 0.7 (≈ 0.31 µg/mL) | 1.6 (≈ 0.708 µg/mL) |  |  | 
